The nature of experiment [1]: Antioxidant activity assessed DPPH scavenging activity at 500 uM. It counts as functional. In outline: (§1)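 DPPH free-radical scavenging was measured in a cell-free system, with IC50 determined. Constituents were also screened at 500 μM.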
In general terms: DPPH is a stable violet radical that fades when it is reduced.

Experiment [2] can be described thus: (§2) Anti-inflammatory activity in human neutrophils assessed as inhibition of FMLP/CB-induced superoxide anion generation. The class given is functional, cell-based. The conditions noted are these: Neutrophil. In outline:
(§3)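 Human neutrophils were activated with FMLP plus cytochalasin B (FMLP/CB). IC50 is the concentration giving 50% inhibition of the response. Values are mean ± SEM, n = 3–4.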

Experiment [3] is described as follows: (§4) Anti-inflammatory activity in human neutrophils assessed as inhibition of FMLP/CB-induced elastase release. It counts as functional, cell-based. The following applies: Neutrophil. A digest of the protocol: as §3
Experiment [4] can be described thus: Antioxidant activity assessed DPPH scavenging activity. It counts as functional. In outline: as §1
Experiment [5] can be described thus: Anti-inflammatory activity in human neutrophils assessed as inhibition of FMLP/CB-induced superoxide anion generation at 10 ug/mL. It counts as functional. The conditions noted are these: Neutrophil. In outline:
(§5)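 Human neutrophils were activated with FMLP/CB. Percentage inhibition of the response was measured with samples at 10 μg/mL. Values are mean ± SEM, n = 3–4, and significance was tested against the control value.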

Experiment [6] in a line: Anti-inflammatory activity in human neutrophils assessed as inhibition of FMLP/CB-induced elastase release at 10 ug/mL. It counts as functional. The following applies: Neutrophil. In outline:
as §5

The subject of experiment [7] is Neutrophil. The experiment is described as §2. The class given is functional, cell-based. In outline:
as §3

For experiment [8], the system named is Neutrophil. The description is as §4. The class given is functional, cell-based. In outline: as §3

SMILES strings stand for the structures. Converted amounts (≈) assume the structure as drawn. The source made the active and inactive calls. The rule behind the calls is not given here.

The inhibition is how much of the control response was suppressed. Consider `O=C1N[C@@H](Cc2ccccc2)C(=O)N2CCC[C@@H]12`, for which the inhibition result in experiment [1] is “inactive”.

As usually defined, the IC50 is the concentration that gives 50% inhibition. `O=c1c(-c2ccc(O)cc2)coc2cc(O)ccc12` [DAIDZEIN]: in experiment [2], the IC50 came out at 6.19 µg/mL (≈ 24.3 µM). In addition, the inhibition entry in experiment [1] was “inactive”.

As to `O=C(O)c1cc2c([nH]c3ccccc32)c(-c2ccc(CO)o2)n1`, in experiment [1], the inhibition entry is “inactive”.

For `CC(C)[C@@H](C)/C=C/[C@@H](C)[C@H]1CC[C@H]2C3=CC=C4C[C@@H](O[C@@H]5O[C@H](CO)[C@@H](O)[C@H](O)[C@H]5O)CC[C@]4(C)[C@H]3CC[C@]12C`, the values for the IC50 in experiment [2] and in experiment [3] were 5.42 µg/mL (≈ 9.7 µM) and 5.62 µg/mL (≈ 10.1 µM), respectively. In experiment [1], the inhibition result was “inactive”.

On to `CC(C)C[C@@H]1NC(=O)[C@@H]2CC[C@@H](O)N2C1=O`, for which the inhibition entry in experiment [1] is “inactive”.

In experiment [4], `O=C1O[C@H]([C@@H](O)CO)C(O)=C1O` [ASCORBIC ACID] showed an IC50 of 38.6 µM.

Regarding `O=C1C[C@H](O)[C@@H](CO)O1`, the inhibition result in experiment [1] was “inactive”.

Turning to `COc1ccc2c(c1)c(CC(=O)O)c(C)n2C(=O)c1ccc(Cl)cc1` [INDOMETHACIN], the half-maximal inhibitory concentration (IC50) in experiment [2] turned out to be 38.3 µg/mL (≈ 107 µM); in experiment [3] it was 32 µg/mL (≈ 89.4 µM). Further, the inhibition entry in experiment [1] was “inactive”.

`O=C1N[C@@H](Cc2ccc(O)cc2)C(=O)N2CCC[C@@H]12`: in experiment [1], the inhibition entry is “inactive”.

For the compound `COc1cc(/C=C/C(=O)O[C@H]2CC[C@]34C[C@]35CC[C@]3(C)[C@@H]([C@H](C)CCC=C(C)C)CC[C@@]3(C)[C@@H]5CC[C@H]4C2(C)C)ccc1O` [GAMMA ORYZANOL], the inhibition at 10 µg/mL in experiment [5] came to 28.2%; in experiment [6], 41.6%. For the same compound, in experiment [1], the inhibition entry is “inactive”.

Take `O=c1c(-c2ccc(O)c(O)c2)coc2cc(O)ccc12`: half-maximal inhibition in experiment [4] (IC50) required 32 µM.

Turning to `O=C(O)c1ccco1`, the inhibition entry in experiment [1] is “inactive”.

With `Cc1occc(=O)c1O`, the inhibition result in experiment [1] was “inactive”.

Consider `CC(C)[C@@H]1NC(=O)[C@@H]2CCCN2C1=O`, for which the inhibition result in experiment [1] was “inactive”.

Regarding `OCc1ccc(-c2nccc3c2[nH]c2ccccc23)o1` [PERLOLYRIN], the figures for the IC50 in experiment [2] and in experiment [3] were 0.45 µg/mL (≈ 1.7 µM) and 1.68 µg/mL (≈ 6.36 µM), respectively. Also, the inhibition result in the experiment with Neutrophil [7] and with Neutrophil [8] was “Dose-dependent effect” each time. The inhibition result in experiment [1] was “inactive”.

Source of the values: ChEMBL document CHEMBL1821666, “Anti-inflammatory principles from Cordyceps sinensis” (J Nat Prod, 2011).
